ChEMBL document CHEMBL3769376, “Discovery of I-BRD9, a Selective Cell Active Chemical Probe for Bromodomain Containing Protein 9 Inhibition” (J Med Chem, 2016)
Converted amounts (≈) assume the structure as drawn. The source made the active and inactive calls. The rule behind the calls is not given here.

Legend:
[1] = biological target: Phosphatidylinositol 4,5-bisphosphate 3-kinase catalytic subunit gamma isoform (Homo sapiens) (UniProt P48736); test: Inhibition of human PI3Kgamma at <5 uM by TR-FRET assay
[2] = species on record: Homo sapiens; test: Antagonist activity at human GABA-A receptor at <5 uM by electrophysiology
[3] = biological target: Cytochrome P450 3A4 (Homo sapiens, UniProt P08684); test: Inhibition of CYP3A4 (unknown origin) preincubated with substrate at <5 uM by mass spectrometry; format: ADME
[4] = Aqueous solubility of the compound in PBS at pH 7.4 by chemiluminescent nitrogen detection method; format: physicochemical
Procedure, shortened: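 A 10 mM DMSO stock was precipitated into pH7.4 phosphate buffered saline at 5% DMSO. Dissolved compound was quantified by chemiluminescent nitrogen detection.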

[5] = biological target: Aurora kinase B (Homo sapiens) (UniProt Q96GD4); test: Inhibition of human aurora B at <5 uM by IMAP assay
Chain of Aurora kinase B (Homo sapiens) (Q96GD4 whole entry): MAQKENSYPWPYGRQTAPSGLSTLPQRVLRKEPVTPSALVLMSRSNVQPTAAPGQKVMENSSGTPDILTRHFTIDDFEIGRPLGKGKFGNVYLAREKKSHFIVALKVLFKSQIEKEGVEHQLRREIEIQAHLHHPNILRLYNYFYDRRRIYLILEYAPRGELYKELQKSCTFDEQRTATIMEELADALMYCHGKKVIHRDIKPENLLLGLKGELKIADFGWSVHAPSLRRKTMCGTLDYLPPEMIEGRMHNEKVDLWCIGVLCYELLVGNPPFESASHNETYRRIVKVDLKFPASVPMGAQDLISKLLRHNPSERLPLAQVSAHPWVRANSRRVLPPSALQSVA

[6] = biological target: 5-hydroxytryptamine receptor 2A (Homo sapiens) (UniProt P28223); test: Agonist activity at human 5HT2A receptor by assessed as change in intracellular calcium level at <5 uM by fluorescence assay; format: functional, cell-based
Chain of 5-hydroxytryptamine receptor 2A (Homo sapiens) (P28223 whole entry): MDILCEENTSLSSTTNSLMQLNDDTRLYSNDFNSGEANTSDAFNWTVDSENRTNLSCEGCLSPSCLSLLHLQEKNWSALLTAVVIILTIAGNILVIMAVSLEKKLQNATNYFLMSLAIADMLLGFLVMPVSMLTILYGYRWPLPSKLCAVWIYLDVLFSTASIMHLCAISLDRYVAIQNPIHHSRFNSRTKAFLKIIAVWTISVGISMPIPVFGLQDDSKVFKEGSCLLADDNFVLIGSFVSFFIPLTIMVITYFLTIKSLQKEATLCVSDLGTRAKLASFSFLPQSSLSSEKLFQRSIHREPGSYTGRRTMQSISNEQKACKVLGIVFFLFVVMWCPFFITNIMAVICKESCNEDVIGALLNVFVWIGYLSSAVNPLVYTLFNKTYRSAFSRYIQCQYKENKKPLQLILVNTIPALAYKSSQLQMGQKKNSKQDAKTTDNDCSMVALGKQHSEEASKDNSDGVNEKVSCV

[7] = biological target: Voltage-gated inwardly rectifying potassium channel KCNH2 (Homo sapiens, UniProt Q12809); test: Inhibition of human ERG channel at <5 uM by electrophysiology
Chain of Voltage-gated inwardly rectifying potassium channel KCNH2 (Q12809 whole entry): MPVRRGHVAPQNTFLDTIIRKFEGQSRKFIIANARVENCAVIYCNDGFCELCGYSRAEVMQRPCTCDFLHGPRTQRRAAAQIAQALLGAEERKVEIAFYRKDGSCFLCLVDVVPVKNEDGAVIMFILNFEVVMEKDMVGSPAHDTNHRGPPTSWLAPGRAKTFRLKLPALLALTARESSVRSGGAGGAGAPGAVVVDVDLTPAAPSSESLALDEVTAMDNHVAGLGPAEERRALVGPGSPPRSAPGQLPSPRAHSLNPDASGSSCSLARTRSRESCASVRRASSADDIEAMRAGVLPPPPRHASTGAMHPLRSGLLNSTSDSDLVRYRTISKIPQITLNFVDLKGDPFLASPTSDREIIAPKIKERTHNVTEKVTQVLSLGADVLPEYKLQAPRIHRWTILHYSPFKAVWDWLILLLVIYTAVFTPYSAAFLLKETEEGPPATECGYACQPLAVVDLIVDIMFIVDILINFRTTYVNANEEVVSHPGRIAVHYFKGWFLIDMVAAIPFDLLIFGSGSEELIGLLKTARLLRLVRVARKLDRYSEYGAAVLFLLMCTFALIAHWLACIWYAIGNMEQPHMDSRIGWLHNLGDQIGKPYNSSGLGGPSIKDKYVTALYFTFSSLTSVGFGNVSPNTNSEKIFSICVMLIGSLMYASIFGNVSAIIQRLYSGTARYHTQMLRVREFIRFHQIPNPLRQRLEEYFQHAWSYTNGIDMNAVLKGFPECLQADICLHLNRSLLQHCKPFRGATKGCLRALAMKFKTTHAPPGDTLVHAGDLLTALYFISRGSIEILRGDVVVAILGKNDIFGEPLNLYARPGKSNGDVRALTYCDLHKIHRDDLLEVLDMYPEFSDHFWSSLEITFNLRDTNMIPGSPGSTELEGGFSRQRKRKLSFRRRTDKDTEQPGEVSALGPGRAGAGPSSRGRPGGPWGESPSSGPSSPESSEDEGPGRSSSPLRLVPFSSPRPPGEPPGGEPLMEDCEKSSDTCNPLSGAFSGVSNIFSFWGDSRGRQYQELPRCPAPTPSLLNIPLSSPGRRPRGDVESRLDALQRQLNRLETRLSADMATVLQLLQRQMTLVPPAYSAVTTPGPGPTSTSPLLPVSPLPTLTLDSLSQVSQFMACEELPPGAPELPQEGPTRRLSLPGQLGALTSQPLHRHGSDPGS

[8] = biological target: 5-hydroxytryptamine receptor 1B (Homo sapiens) (UniProt P28222); test: Antagonist activity at human 5HT1B receptor at <5 uM by scintillation proximity assay
Chain of 5-hydroxytryptamine receptor 1B (Homo sapiens) (P28222 whole entry): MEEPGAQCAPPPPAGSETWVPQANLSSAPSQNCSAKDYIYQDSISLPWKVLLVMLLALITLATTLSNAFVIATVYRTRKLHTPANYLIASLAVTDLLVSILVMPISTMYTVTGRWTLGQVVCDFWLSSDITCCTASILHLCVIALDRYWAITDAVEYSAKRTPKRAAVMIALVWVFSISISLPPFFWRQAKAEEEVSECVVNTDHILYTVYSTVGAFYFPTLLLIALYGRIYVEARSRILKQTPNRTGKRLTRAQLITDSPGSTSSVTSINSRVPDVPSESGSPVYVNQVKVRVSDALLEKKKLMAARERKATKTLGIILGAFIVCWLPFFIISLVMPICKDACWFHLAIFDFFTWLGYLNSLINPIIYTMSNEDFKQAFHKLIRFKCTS

[9] = biological target: Muscarinic acetylcholine receptor M1 (Homo sapiens) (UniProt P11229); test: Agonist activity at human muscarinic 1 receptor assessed as change in intracellular calcium level at <5 uM by fluorescence assay; format: functional, cell-based
[10] = biological target: Amine oxidase [flavin-containing] A (Homo sapiens, UniProt P21397); test: Inhibition of human MAO-A at <5 uM by FLINT assay
[11] = biological target: T1, Bromodomain-containing protein 9 (Homo sapiens) (UniProt Q9H8M2); conditions: Kasumi 1, 10 uM
T1 sequence (whole entry): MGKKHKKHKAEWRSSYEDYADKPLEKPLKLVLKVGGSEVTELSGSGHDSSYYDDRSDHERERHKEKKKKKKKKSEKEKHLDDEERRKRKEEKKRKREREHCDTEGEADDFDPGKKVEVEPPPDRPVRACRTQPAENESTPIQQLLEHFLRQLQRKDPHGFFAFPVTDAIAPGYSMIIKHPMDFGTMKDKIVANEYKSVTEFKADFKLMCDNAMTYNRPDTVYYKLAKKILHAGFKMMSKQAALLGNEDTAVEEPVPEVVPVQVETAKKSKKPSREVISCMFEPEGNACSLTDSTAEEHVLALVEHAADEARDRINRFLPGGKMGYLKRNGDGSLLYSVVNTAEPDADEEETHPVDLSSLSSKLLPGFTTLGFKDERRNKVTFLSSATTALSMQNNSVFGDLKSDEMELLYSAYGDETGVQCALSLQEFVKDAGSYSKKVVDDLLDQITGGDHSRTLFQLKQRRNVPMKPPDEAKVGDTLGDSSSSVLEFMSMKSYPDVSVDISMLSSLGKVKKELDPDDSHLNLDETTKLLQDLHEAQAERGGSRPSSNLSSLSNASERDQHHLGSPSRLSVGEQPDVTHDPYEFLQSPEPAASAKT

[12] = biological target: Nuclear receptor subfamily 1 group I member 2 (Homo sapiens, UniProt O75469); test: Agonist activity at human PXR at <5 uM by luciferase reporter gene assay
Chain of Nuclear receptor subfamily 1 group I member 2 (O75469 whole entry): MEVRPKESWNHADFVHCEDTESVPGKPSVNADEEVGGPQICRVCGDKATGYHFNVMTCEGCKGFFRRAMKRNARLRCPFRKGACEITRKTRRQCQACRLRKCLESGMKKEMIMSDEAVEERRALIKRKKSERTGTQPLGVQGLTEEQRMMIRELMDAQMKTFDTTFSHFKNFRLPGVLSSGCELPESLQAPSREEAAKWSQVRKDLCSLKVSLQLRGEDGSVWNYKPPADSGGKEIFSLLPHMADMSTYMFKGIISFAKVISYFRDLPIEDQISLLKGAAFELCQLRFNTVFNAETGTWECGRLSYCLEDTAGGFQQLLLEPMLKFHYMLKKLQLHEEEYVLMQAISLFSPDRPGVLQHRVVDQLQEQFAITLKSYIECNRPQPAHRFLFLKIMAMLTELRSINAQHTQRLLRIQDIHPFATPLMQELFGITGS

[13] = biological target: T1, Bromodomain-containing protein 9 (Homo sapiens); conditions: Kasumi 1, 10 uM; remark: listed apart in the source
[14] = biological target: 3',5'-cyclic-AMP phosphodiesterase 4B (Homo sapiens) (UniProt Q07343); test: Inhibition of human PDE4B at <5 uM by luminescence assay
[15] = biological target: 5-hydroxytryptamine receptor 2A (Homo sapiens) (UniProt P28223); test: Antagonist activity at human 5HT2A receptor assessed as change in intracellular calcium level at <5 uM by fluorescence assay; format: functional, cell-based
[16] = biological target: Acetylcholinesterase (Homo sapiens) (UniProt P22303); test: Inhibition of human acetylcholinesterase at <5 uM by mass spectrometry
[17] = biological target: Acetylcholine receptor subunit alpha (Homo sapiens) (UniProt P02708); test: Inhibition of human alpha1 nACHR assessed as change in intracellular calcium level at <5 uM by fluorescence assay; format: cell-based
Chain of Acetylcholine receptor subunit alpha (Homo sapiens) (P02708 whole entry): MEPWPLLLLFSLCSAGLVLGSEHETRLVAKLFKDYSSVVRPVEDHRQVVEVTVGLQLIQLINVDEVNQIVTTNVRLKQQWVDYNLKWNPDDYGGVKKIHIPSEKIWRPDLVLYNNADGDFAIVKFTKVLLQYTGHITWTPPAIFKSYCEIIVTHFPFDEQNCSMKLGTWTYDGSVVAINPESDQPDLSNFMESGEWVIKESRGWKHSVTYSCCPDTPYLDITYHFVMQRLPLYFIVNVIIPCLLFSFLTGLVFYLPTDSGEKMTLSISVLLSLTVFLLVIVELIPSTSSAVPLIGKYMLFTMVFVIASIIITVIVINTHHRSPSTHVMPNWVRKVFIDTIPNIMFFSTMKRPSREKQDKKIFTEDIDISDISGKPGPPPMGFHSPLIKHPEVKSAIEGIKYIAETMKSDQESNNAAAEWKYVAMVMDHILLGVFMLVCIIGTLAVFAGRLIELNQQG

[18] = biological target: Potassium voltage-gated channel subfamily A member 5 (Homo sapiens) (UniProt P22460); test: Inhibition of human Kv1.5 channel at <5 uM by electrophysiology
Chain of Potassium voltage-gated channel subfamily A member 5 (Homo sapiens) (P22460 whole entry): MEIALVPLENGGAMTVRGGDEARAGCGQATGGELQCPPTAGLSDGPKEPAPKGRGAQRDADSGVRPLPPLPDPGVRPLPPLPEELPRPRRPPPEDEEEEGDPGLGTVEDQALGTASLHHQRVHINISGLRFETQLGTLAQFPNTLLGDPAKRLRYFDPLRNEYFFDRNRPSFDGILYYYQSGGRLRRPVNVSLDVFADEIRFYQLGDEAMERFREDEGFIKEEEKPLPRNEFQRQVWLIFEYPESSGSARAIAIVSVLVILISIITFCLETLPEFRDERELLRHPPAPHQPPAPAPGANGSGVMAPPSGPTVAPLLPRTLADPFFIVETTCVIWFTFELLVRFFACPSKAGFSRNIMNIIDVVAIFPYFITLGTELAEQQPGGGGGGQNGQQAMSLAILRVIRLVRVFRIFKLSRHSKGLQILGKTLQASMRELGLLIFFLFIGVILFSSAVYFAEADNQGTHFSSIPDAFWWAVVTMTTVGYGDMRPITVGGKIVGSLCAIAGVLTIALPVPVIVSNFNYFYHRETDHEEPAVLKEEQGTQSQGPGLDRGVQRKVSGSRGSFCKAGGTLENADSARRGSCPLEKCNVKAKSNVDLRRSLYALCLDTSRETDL

[19] = biological target: cGMP-inhibited 3',5'-cyclic phosphodiesterase 3A (Homo sapiens) (UniProt Q14432); test: Inhibition of human PDE3A at <5 uM by luminescence assay
[20] = biological target: Amine oxidase [flavin-containing] B (Homo sapiens, UniProt P27338); test: Inhibition of human MAO-B at <5 uM by FLINT assay
Chain of Amine oxidase [flavin-containing] B (P27338 whole entry): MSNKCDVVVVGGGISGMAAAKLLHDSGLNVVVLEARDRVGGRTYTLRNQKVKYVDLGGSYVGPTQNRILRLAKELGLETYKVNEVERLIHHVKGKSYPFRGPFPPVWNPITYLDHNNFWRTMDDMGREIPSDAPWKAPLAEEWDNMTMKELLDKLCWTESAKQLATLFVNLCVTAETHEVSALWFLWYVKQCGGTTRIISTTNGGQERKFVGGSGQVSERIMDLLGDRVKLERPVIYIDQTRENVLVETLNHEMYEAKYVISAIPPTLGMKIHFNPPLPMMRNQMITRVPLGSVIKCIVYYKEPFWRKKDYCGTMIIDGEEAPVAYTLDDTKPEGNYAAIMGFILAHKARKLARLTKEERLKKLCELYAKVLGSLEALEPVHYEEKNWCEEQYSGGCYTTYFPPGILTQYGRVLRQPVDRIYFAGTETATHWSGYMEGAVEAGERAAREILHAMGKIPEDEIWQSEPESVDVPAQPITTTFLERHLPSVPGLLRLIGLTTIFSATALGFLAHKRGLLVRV

[21] = biological target: Glutamate receptor ionotropic, NMDA 2B (Homo sapiens) (UniProt Q13224); test: Antagonist activity at human NMDA 2B receptor assessed as change in intracellular calcium level at <5 uM by fluorescence assay; format: cell-based
[22] = biological target: 5-hydroxytryptamine receptor 3A (Homo sapiens) (UniProt P46098); test: Antagonist activity at human 5HT3 receptor assessed as change in intracellular calcium level at <5 uM by fluorescence assay; format: cell-based
Chain of 5-hydroxytryptamine receptor 3A (Homo sapiens) (P46098 whole entry): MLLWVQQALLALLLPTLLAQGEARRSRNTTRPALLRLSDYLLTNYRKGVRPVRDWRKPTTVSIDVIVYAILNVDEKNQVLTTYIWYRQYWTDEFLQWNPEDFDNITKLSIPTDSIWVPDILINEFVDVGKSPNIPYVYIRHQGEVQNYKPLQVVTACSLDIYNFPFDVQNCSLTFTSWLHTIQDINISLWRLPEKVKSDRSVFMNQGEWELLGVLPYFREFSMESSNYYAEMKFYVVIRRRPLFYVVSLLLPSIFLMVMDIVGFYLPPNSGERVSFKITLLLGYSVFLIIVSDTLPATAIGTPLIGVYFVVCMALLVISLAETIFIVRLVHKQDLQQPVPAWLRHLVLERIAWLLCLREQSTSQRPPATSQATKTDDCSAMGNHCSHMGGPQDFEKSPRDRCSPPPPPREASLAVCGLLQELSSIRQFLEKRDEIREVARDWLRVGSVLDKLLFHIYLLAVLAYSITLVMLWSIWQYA

**Q.** With `CCn1cc(-c2cccc(C(F)(F)F)c2)c2sc(C(=N)NC3CCS(=O)(=O)CC3)cc2c1=O` as the compound, how does the inhibition [1] read?
**A.** inactive

**Q.** What about the inhibition [2] of the same compound?
**A.** inactive

**Q.** What about the “inhibition (INH)” value [3] of the same compound?
**A.** Not Active

**Q.** And the solubility [4]?
**A.** 359 µM (≈ 179 µg/mL)

**Q.** And the inhibition [5]?
**A.** inactive

**Q.** What about the Activity [6] of the same compound?
**A.** inactive

**Q.** And the “inhibition (INH)” value [7]?
**A.** Not Active

**Q.** And the inhibition [8]?
**A.** inactive

**Q.** And the Activity [9]?
**A.** inactive

**Q.** And the “inhibition (INH)” value [10]?
**A.** Not Active

**Q.** What about the inhibition [11] of the same compound?
**A.** Active

**Q.** What about the Activity [12] of the same compound?
**A.** Not Active

**Q.** What about the inhibition [13] of the same compound?
**A.** Active

**Q.** And the inhibition [14]?
**A.** inactive

**Q.** And the inhibition [15]?
**A.** inactive

**Q.** And the inhibition [16]?
**A.** inactive

**Q.** And the inhibition [17]?
**A.** inactive

**Q.** What about the inhibition [18] of the same compound?
**A.** inactive

**Q.** And the inhibition [19]?
**A.** inactive

**Q.** What about the “inhibition (INH)” value [20] of the same compound?
**A.** Not Active

**Q.** And the inhibition [21]?
**A.** inactive

**Q.** And the inhibition [22]?
**A.** inactive
